INS-1E rescue – protection of INS-1E cells from cytokine death, primary screen, ATP luminescence, single point; protection from cytokine-induced ATP loss, % at 10 µM; AID 488910, 2010; 0.1% of 20,000 active; INS-1E cytokine-induced death, 48 h; normalised: neutral wells 0, positive control 100;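 active means mean replicate protection from cytokine-induced ATP loss at least 50% and at least 75% of replicates each reaching 50%; inconclusive means meets only one of the two criteria, mean or replicate share; inactive means fails both the mean and replicate share criteria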
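Test system: INS-1E rat cells | Quantity: 8000 cells per well | Medium: Phenol-red-free RPMI with 5% fetal bovine serum | Reagent: Cytokine cocktail of IFN-γ, TNF-α and IL-1β | Doses: One compound concentration, pin transfer | Timing: 48 h co-treatment, 10 min post-lysis read | Technique: Luminescent ATP assay (CellTiter-Glo)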
T cruzi intra – inhibitors of intracellular Trypanosoma cruzi, primary screen, cell-based, plate reader, single point, set 2 | activity score (inhibition), % at 5.01 µM | AID 651903, 2012 | 4.9% of 22,000 active | intracellular Trypanosoma cruzi in host cells; in the data active means activity score above about 55%; inconclusive means no clear call, values can overlap the other calls;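 further: parasites and compound incubated about four days before reading; 0% = median of neutral control wells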
A1 apoptosis 2 – A1 inhibitors via caspase activation, primary screen, cell-based, luminescence, HTS, two replicates; MEF A1-2A-BIM cells, caspase-Glo luminescence, 3 h; percent of clofoctol response, DMSO zero; caspase activation, % (no concentration beside the values); 24,000 tested, under 10 active; in the data active means caspase activation above about 5.9%; inconclusive means no clear call, values can overlap the other calls; inactive means below about 2.2%
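system = A1-2A-BIM-expressing MEF cells | quantity = 2500 MEF cells/well | dosing = 50 nL compound per well, pinned | schedule = overnight cell settling, then 3 h compound exposure, 37 °C | signal = luminescence from DEVD-luciferin Caspase-Glo reagent, 1:1 in 50 mM HEPES, 1 h RT | read-out = Caspase-3/7 activation, seen as rise in luminescence signal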
An asterisk follows results filed as active; ? = inconclusive; nt = no result shown. The sample as a whole holds a higher share of hits than the screen did.

SMILES | INS-1E rescue | T cruzi intra | A1 apoptosis 2
C[C@@H]1CN([C@H](C)CO)C(=O)c2cc(NS(=O)(=O)c3ccccc3)ccc2O[C@H]1CN(C)CC1CCCCC1 | -2.9 | -3.3 | nt
CCO[C@H]1OC(C(=O)NC2CC2)=C[C@@H](C(C)(C)C)[C@@H]1CCCO | nt | nt | 0.4
C[C@H](CO)N1C[C@H](C)[C@H](CN(C)C)Oc2ncc(C#CCN(C)C)cc2C1=O | nt | -14.8 | nt
O=C1O[C@H](c2ccccc2)[C@H](c2ccccc2)N2[C@H]1[C@@H](C(=O)O)[C@]1(C(=O)Nc3ccc(C#CC4(O)CCCCCC4)cc31)[C@H]2c1ccccc1OCCO | nt | nt | 0.9
O=C(O)CCCCCCC(=O)N/N=C/c1ccccn1 | 5.8 | -2.6 | nt
Cc1noc(C)c1S(=O)(=O)Nc1ccc2c(c1)CC(=O)N([C@H](C)CO)C[C@@H](C)[C@@H](CN(C)Cc1ccc(-c3ccccc3)cc1)O2 | -20.7 | 59.9* | -1.9
C[C@H]1CN([C@@H](C)CO)C(=O)Cc2cc(NS(=O)(=O)c3ccccc3)ccc2O[C@H]1CN(C)Cc1ccc(Oc2ccccc2)cc1 | -56.4 | 38.9 | -1.0
C[C@@H]1CN([C@@H](C)CO)C(=O)Cc2cc(NC(=O)Nc3ccc4c(c3)OCO4)ccc2O[C@@H]1CN(C)Cc1ccc2c(c1)OCO2 | -9.2 | 24.9 | nt
COc1cc(Cl)c(/C=N/NC(=O)c2ccc(C(=O)NO)cc2)c(Cl)c1OC | 32.4 | 16.3 | -0.3
C[C@H](CO)N1C[C@H](C)[C@@H](CN(C)S(=O)(=O)c2ccc(Cl)cc2)Oc2ccc(NC(=O)Cc3cn(C)c4ccccc34)cc2CC1=O | nt | nt | 1.1
C[C@@H]1CCCCO[C@@H](CN(C)C(=O)Nc2ccc(C(F)(F)F)cc2)[C@@H](C)CN([C@H](C)CO)C(=O)c2cc(NC(=O)Nc3ccccc3)ccc2O1 | -5.6 | 64.4* | 0.2
Cc1noc(C)c1S(=O)(=O)Nc1ccc2c(c1)C(=O)N([C@H](C)CO)C[C@@H](C)[C@@H](CN(C)Cc1ccc(C(F)(F)F)cc1)O2 | -8.3 | -0.9 | nt
C[C@@H]1CN([C@@H](C)CO)C(=O)Cc2cc(NC(=O)Nc3ccc(C(F)(F)F)cc3)ccc2O[C@@H]1CN(C)S(=O)(=O)c1cccs1 | -20.2 | 72.8* | 0.8
COc1ccc(C#Cc2cnc3c(c2)C(=O)N([C@H](C)CO)C[C@H](C)[C@H](CN(C)C)O3)cc1OC | nt | 82.8* | 0.0
O=C(N/N=C/c1ccc(-c2ccccc2)cc1)c1ccccn1 | -24.6 | -21.1 | nt
COc1cccc(OC)c1/C=N/NC(=O)CCCCCCC(=O)Nc1ccccc1O | 2.1 | 9.5 | 0.2
O=C(N/N=C/c1cccc2ccccc12)c1ccccc1O | -30.3 | -10.8 | -3.5
O=C(CCCCCC(=O)N/N=C/c1ccco1)NO | nt | nt | 1.0
C[C@H](CO)N1C[C@H](C)[C@@H](CN(C)Cc2ccc(C(=O)Nc3ccccc3N)cc2)Oc2ccc(N(C)C)cc2CC1=O | nt | nt | -0.8
C[C@H]1CN([C@@H](C)CO)C(=O)Cc2cc(NS(=O)(=O)c3ccc(Cl)cc3)ccc2O[C@H]1CN(C)Cc1ccc(C(=O)Nc2ccccc2N)cc1 | 21.1 | 66.1* | 0.6
Cc1cccc(CN(C)C[C@@H]2Oc3ncc(C#Cc4ccccc4)cc3C(=O)N([C@H](C)CO)C[C@@H]2C)c1 | nt | 73.6* | 0.4
C[C@H](CO)N1C[C@H](C)[C@H](CN(C)S(=O)(=O)c2ccc(Cl)cc2)Oc2ccc(NS(=O)(=O)c3ccccc3)cc2C1=O | nt | 62.5* | nt
C[C@H]1CN([C@@H](C)CO)C(=O)Cc2cc(NC(=O)Nc3ccc(C(F)(F)F)cc3)ccc2O[C@H]1CN(C)Cc1ccc2c(c1)OCO2 | -23.9 | 59.7* | nt
C[C@@H]1CCCCO[C@@H](CN(C)C(=O)Nc2ccc(C(F)(F)F)cc2)[C@H](C)CN([C@H](C)CO)C(=O)c2cc(NC(=O)NC3CCCCC3)ccc2O1 | nt | nt | 1.9
O=C1O[C@H](c2ccccc2)[C@H](c2ccccc2)N2[C@H]1[C@@H](C(=O)O)[C@]1(C(=O)Nc3ccc(C#CC4=CCCCC4)cc31)[C@H]2c1ccc(O)cc1 | nt | nt | -0.8
C[C@H]1CN([C@@H](C)CO)C(=O)Cc2cc(NC(=O)Nc3cccc4ccccc34)ccc2O[C@@H]1CN(C)Cc1ccc2c(c1)OCO2 | -22.3 | 64.0* | 0.0
C[C@@H]1CN([C@H](C)CO)C(=O)Cc2cc(NS(=O)(=O)c3ccc(F)cc3)ccc2O[C@H]1CN(C)Cc1ccc(C(F)(F)F)cc1 | -13.4 | 47.8 | 0.9
C[C@H](CO)N1C[C@H](C)[C@H](CN(C)S(=O)(=O)c2ccc(Cl)cc2)Oc2ccc(NS(=O)(=O)c3ccc(F)cc3)cc2CC1=O | -5.8 | 21.5 | nt

Bioassay records deposited in PubChem by Broad Institute.
